Test results as given in PMC5672925 (British Journal of Cancer, 2017).
Entries after “also recorded” stand apart in the source; their conditions may differ.

Columns and labels:
[1] = tested on: patients with advanced, relapsed/refractory B-cell malignancies (predominantly with MM); settings: ref Yong et al, 2016, cited from earlier work
[2] = tested on: relapsed/refractory multiple myeloma; format: in vivo, human; settings: comparison with historical single-agent BTZ
In short: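 Response graded by IMWG criteria, with minimal response added per ASH-FDA panel. Assessed in evaluable phase II patients plus phase I patients at RP2D (KW-2478 175 mg m−2 i.v. over 1 h, 30 min after BTZ 1.3 mg m−2 bolus, days 1, 4, 8, 11 of 21-day cycles). Duration of response ran from first CR/PR/MR to PD or death. PFS ran from treatment day 1 to PD or death. Both by Kaplan–Meier.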

[3] = tested on: patients with relapsed/refractory MM; experiment: Safety: treatment-related adverse events; format: in vivo, human
In short: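 Safety population was all patients receiving ≥1 dose. AEs were graded by CTCAE v4.0; treatment-related meant possibly, probably or definitely drug-related per investigator. Vital signs, vision, peripheral neuropathy, haematology and chemistry were checked at screening, on days 1, 4, 8, 11 and 16–18 of each cycle, at end of treatment and at 30-day follow-up. Phase I screening included slit-lamp retinal examination.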

[4] = tested on: patients with relapsed/refractory MM; experiment: Phase I dose escalation; format: in vivo, human; settings: days 1, 4, 8, 11 every 3 weeks, up to KW-2478 175 mg m^−2 plus BTZ 1.3 mg m^−2
In short: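 DLT window was cycle 1, graded by CTCAE v4.0. DLT was related non-haematologic grade ≥3 toxicity (controllable GI events excepted) or grade 4 haematologic toxicity (neutropenia ≤5 days excepted).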

MM models = settings: cited from earlier work
[5] = Plasma pharmacokinetics of KW-2478 in phase I, cycle 1; format: in vivo, human
[6] = tested on: relapsed and/or refractory MM; settings: ref Richardson et al, cited from earlier work
[7] = large-scale phase III trials, 2005, Orlowski et al, 2007

Row | SMILES | Single-agent clinical activity [1] | Tolerability ([1]; single agent) | Contribution of KW-2478 to the efficacy of BTZ alone [2] | Ocular safety ([3]; in combination with BTZ) | Effect on toxicity of BTZ in the combination regimen ([3]; in vivo) | Maximum tolerated dose (MTD) [4] | Antitumour activity (MM models; KW-2478 alone, ref Nakashima et al, 2010) | Antitumour activity in MM cells in the presence of bone marrow stromal cells (MM models; ref Juliger et al, 2008) | Mean CL, range ([5]; 130 mg m^−2 dose) [L/h] | Mean CL, range ([5]; 175 mg m^−2 dose) [L/h] | Effect of increase in BTZ dose on KW-2478 pharmacokinetics ([5]; co-administered BTZ 1 vs 1.3 mg m^−2) | Accumulation ([5]; day 11 vs day 1, cycle 1) | ORR, BTZ alone (reference) ([6]; SUMMIT trial, 2006) [%] | Median PFS, single-agent BTZ [6, 7] [months] | ORR, single-agent BTZ [6, 7] [%]
1 | CCc1c(O)cc(O)c(C(=O)c2ccc(OCCN3CCOCC3)c(OC)c2)c1CC(=O)N(CCOC)CCOC [KW-2478] | modest single-agent activity; also recorded: preliminary signs of clinical activity were seen | well tolerated | insufficient evidence that KW-2478 added to the efficacy of BTZ alone | did not raise any ocular safety concerns | did not enhance the toxicity of BTZ | not reached | exhibits antitumour activity | retained | 25.9 to 33.3 | 32.2 to 62.0 | did not affect | Accumulation did not occur | – | – | –
2 | CC(C)C[C@H](NC(=O)[C@H](Cc1ccccc1)NC(=O)c1cnccn1)B(O)O [BTZ, bortezomib] | – | – | – | – | – | – | – | – | – | – | – | – | 35 | ~6 | ~40
